We go through 7 compounds from ChEMBL document CHEMBL1938284, “Synthesis and biological activity of novel organoselenium derivatives targeting multiple kinases and capable of inhibiting cancer progression to metastases” (Eur J Med Chem, 2012).

This experiment is described as follows: Antiproliferative activity against human MDA231 cells after 72 hrs by MTT assay. It counts as functional, cell-based. The conditions noted are these: MDA-MB-231, 72 h. In outline:
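MTT read-out on MDA-231 cells. 1×10^3 exponentially growing cells seeded and incubated 24, 48 and 72 h. Medium replaced with 1 mg/mL MTT for 3–4 h at 37 °C.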
On the technique in general: Tetrazolium assays rely on reduction of a dye to a coloured formazan, in cell work by metabolically active cells.

Some results are limits rather than exact numbers.

With `CC(=O)OC[C@H]1O[C@@H](n2[se]c3ccccc3c2=O)[C@H](OC(C)=O)[C@@H](OC(C)=O)[C@@H]1O[C@@H]1O[C@H](COC(C)=O)[C@@H](OC(C)=O)[C@H](OC(C)=O)[C@H]1OC(C)=O`, inhibition was half-maximal at 20 µM (IC50). Under `O=c1c2ccccc2[se]n1[C@@H]1O[C@H](CO)[C@@H](O[C@@H]2O[C@H](CO)[C@H](O)[C@H](O)[C@H]2O)[C@H](O)[C@H]1O` stands above 100 µM; under `CC(=O)OC[C@H]1O[C@@H](n2[se]c3ccccc3c2=O)[C@H](OC(C)=O)[C@@H](OC(C)=O)[C@H]1OC(C)=O`, 21 µM; under `O=c1c2ccccc2[se]n1CCO[C@@H]1O[C@H](CO)[C@@H](O)[C@H](O)[C@H]1O`, above 100 µM. In the case of `CC(=O)OC[C@H]1O[C@@H](OCCn2[se]c3ccccc3c2=O)[C@H](OC(C)=O)[C@@H](OC(C)=O)[C@@H]1OC(C)=O`, the IC50 – broadly, the concentration at which inhibition is half-maximal – is 35 µM. For the compound `O=c1c2ccccc2[se]n1[C@@H]1O[C@H](CO)[C@@H](O[C@@H]2O[C@H](CO)[C@@H](O)[C@H](O)[C@H]2O)[C@H](O)[C@H]1O`, the IC50 is above 100 µM. `O=c1c2ccccc2[se]n1[C@@H]1O[C@H](CO)[C@H](O)[C@H](O)[C@H]1O` registered an IC50 above 100 µM.
